Source: ChEMBL document CHEMBL1147539, “Synthesis and biological evaluation of novel, selective, nonsteroidal glucocorticoid receptor antagonists” (Bioorg Med Chem Lett, 2004)
Blank lines part the entries; values can stand above or below the compound they belong to.

Assays:
[1] = target: T1, Glucocorticoid receptor (Homo sapiens, UniProt P04150); assay: Effect on human Glucocorticoid receptor (GR) in a whole cell assay to measure functional cellular GR-antagonism (GRAF)
T1 sequence (P04150 whole entry): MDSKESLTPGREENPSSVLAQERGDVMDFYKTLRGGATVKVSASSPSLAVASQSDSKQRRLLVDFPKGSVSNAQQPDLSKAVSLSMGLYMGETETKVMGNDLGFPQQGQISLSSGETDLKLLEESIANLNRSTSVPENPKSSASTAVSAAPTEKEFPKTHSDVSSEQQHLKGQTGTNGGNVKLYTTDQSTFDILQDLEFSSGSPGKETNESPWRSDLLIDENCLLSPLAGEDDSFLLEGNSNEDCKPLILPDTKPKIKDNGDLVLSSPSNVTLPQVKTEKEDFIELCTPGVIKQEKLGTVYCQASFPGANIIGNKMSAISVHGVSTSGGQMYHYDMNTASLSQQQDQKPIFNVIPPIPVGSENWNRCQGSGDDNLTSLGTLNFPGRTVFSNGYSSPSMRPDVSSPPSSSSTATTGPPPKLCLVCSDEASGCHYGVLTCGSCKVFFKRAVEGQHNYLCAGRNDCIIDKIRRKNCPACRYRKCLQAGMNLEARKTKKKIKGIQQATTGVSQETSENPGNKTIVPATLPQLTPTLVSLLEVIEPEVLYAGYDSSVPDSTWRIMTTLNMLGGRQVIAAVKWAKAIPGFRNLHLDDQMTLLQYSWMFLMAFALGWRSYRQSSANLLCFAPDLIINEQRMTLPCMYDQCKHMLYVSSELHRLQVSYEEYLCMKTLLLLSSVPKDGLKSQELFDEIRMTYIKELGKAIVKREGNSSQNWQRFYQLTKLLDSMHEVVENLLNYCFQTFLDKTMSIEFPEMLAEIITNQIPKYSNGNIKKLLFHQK

[2] = target: T1, Glucocorticoid receptor; assay: Displacement of [3H]dexamethasone from human Glucocorticoid receptor (GR); Value ranges from 1273-2947 nM
How it was run: (§1)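 Binding to human GR; IC50 reported as the geometric mean of two experiments (three for some values), each run in duplicate, with the range of the experiments given.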

[3] = target: T1, Glucocorticoid receptor
[4] = target: T1, Glucocorticoid receptor; assay: Displacement of [3H]dexamethasone from human Glucocorticoid receptor (GR); Value ranges from 28-34 nM
[5] = target: T1, Glucocorticoid receptor; remark: listed apart in the source
[6] = target: T1, Glucocorticoid receptor; assay: Effect on functional cellular GR-antagonism (GRAF) in human Glucocorticoid receptor (GR) expressing cells
How it was run: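 Whole-cell functional GR antagonism measured in a genetically engineered mammalian cell line expressing GR; IC50 determined from 12-concentration compound curves.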

[7] = target: T1, Glucocorticoid receptor; assay: Displacement of [3H]dexamethasone from human Glucocorticoid receptor (GR); Value ranges from 559-1423 nM; how it was run: as §1
[8] = target: T1, Glucocorticoid receptor; assay: Displacement of [3H]dexamethasone from human Glucocorticoid receptor (GR); Value ranges from 9-12 nM
[9] = target: T1, Glucocorticoid receptor; remark: listed apart in the source
[10] = target: T1, Glucocorticoid receptor; assay: Displacement of [3H]dexamethasone from human Glucocorticoid receptor (GR); Value ranges from 106-131 nM
[11] = target: T1, Glucocorticoid receptor; assay: Displacement of [3H]dexamethasone from human Glucocorticoid receptor (GR); Value ranges from 26-67 nM; how it was run: as §1

SMILES: COc1cccc2c1-c1ccc(N)cc1C(c1ccccc1)O2 (stereo unspecified)
IC50 [1]: 2020 nM | IC50 [2]: 1940 nM

SMILES: CCOc1ccc(CC2Oc3cccc(OC)c3-c3ccc(NS(C)(=O)=O)cc32)cc1 (stereo unspecified)
IC50 [3]: 548 nM

SMILES: CCOC(=O)c1cccc(C2Oc3cccc(OC)c3-c3ccc(NS(C)(=O)=O)cc32)c1 (stereo unspecified)
IC50 [4]: 31 nM | IC50 [1]: 296 nM

SMILES: CS(=O)(=O)Nc1ccc2c(c1)C(c1ccccc1)Oc1cccc(-c3cccs3)c1-2 (stereo unspecified)
IC50 [5]: 656 nM

SMILES: COc1cccc2c1-c1ccc(NS(C)(=O)=O)cc1C(c1ccc(Cl)cc1)O2 (stereo unspecified)
IC50 [1]: 129 nM | IC50 [8]: 10 nM

SMILES: COc1cccc2c1-c1ccc(NCc3ccccc3)cc1C(c1ccccc1)O2 (stereo unspecified)
IC50 [1]: 402 nM | IC50 [9]: 910 nM

Next, values leading:

IC50 [6]: 1810 nM | IC50 [7]: 892 nM
SMILES: CS(=O)(=O)Nc1ccc2c(c1)C(c1ccccc1)Oc1cccc(O)c1-2 (stereo unspecified)

IC50 [10]: 117 nM | IC50 [1]: 69 nM
SMILES: COc1cccc2c1-c1ccc(NC(C)=O)cc1C(c1ccccc1)O2 (stereo unspecified)

IC50 [11]: 41 nM | IC50 [1]: 121 nM
SMILES: COc1cccc2c1-c1ccc(NS(=O)(=O)N(C)C)cc1C(c1ccccc1)O2 (stereo unspecified)
